SF-1 act: SF-1 (human) activation. Q13285. CHO-K1 Gal4-SF-1 LBD luciferase reporter; % increase over DMSO SF-1-specific signal. activation, % at 10 µM. 65,000 compounds, 1.9% hits. AID 522;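 active = activation above the mean activation of all tested compounds plus 3 SD, cut at about 50% in these data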
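Material: CHO-K1 cells with Gal4–hSF-1 LBD chimera plus Gal4-driven luciferase / Input: 4,000 CHO-K1 cells per well / Incubation: compound exposure 20 h at 37 °C / Signal: luminescence read 15 min after SteadyLite luciferase reagent, after room-temperature equilibration / Read-out: percent activation versus DMSO / Benchmarks: DMSO negative control and −SF1 background wells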
WNV protease inh: inhibitors of West Nile virus NS2B-NS3 protease | z-score (concentration not given with the values) | 65,000 compounds, 0.18% hits | WNV NS2B-NS3 protease, fluorogenic substrate Ex360/Em465; hits give low values | AID 577; in the data active = z-score below about -3
MMP13 inh: blocks human MMP13 activity; 65,000 compounds, 0.07% hits; P45452; MMP-13 fTHP FRET cleavage, Mca fluorescence; AID 570; inhibition, % at 4 µM;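 active = inhibition above the mean of compound-free control plate wells plus 3 SD, cut at about 14% in these data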
MT1-MMP txn act: MT1-MMP promoter transcription activation | 86,000 compounds, 0.16% hits | AID 750 | activation factor at 10 µM | HT1080 MT1-MMP promoter luciferase reporter, luminescence, overnight; hits give high values;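 active = activation factor of at least 2 for MT1-MMP transcription at 10 µM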
RORa activator: RORA (human) activation; P35398; CHO-K1 Gal4-RORA LBD luciferase reporter, luminescence; percent increase over mock-subtracted basal signal; activation, % at 10 µM; 65,000 compounds, 1.5% hits; AID 560;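 active = activation above the mean of all tested compounds plus 3 SD, cut at about 49% in these data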
Hits are given with their value; - = inactive; . = not tested or not shown. In the library only some 2.3% were active in any assay of this set; here they are far more common.

SMILES	SF-1 act	WNV protease inh	MMP13 inh	MT1-MMP txn act	RORa activator
COc1cccc(NC(=O)c2nnn(CCc3ccccc3)c2N)c1	83.8	-	-	-	53.1
CCOC(=O)CSc1nc(-c2ccc3c(c2)OCO3)ccc1C#N	63.6	-	-	-	-
COc1ccc(-c2cc(C(=O)N3CCN(Cc4ccccc4)CC3)no2)cc1OC	-	-	-	-	-
Cc1cc(S(=O)(=O)N2CCCCCC2)c(Cl)cc1Cl	.	.	.	-	.
COc1ccc(NC(=O)c2ccc3nccnc3c2)cc1	.	.	.	-	.
Cc1cc(N2CCN(C(=O)c3ccco3)CC2)n2ncnc2n1	-	-	-	-	-
COc1cccc2cc(C(=O)Nc3cccc(C)n3)c(=O)oc12	72.7	-	-	-	57.5
COc1nc(C)nc2c1sc(=S)n2C	-	-	-	-	-
c1ccc(Cc2nnc(-c3ccccc3)o2)cc1	-	-	-	-	50.5
CC(C)OC(=O)CSc1nnc(-c2ccccc2)n1N	.	.	.	-	.
CC(=O)Nc1cccc(NC(=O)c2cc3ccccc3o2)c1	87	-	-	-	-
CCn1nnnc1-c1ccc(OC)c(S(=O)(=O)NCCc2ccccc2)c1	-	-	-	-	-
O=C(Nc1scc(-c2ccc(F)cc2)c1C(=O)O)c1ccco1	-	-	-	-	-
CC(C)Cn1c(N)c(C(=O)CSc2ccc3c(c2)OCCO3)c(=O)n(C)c1=O	-	-	-	-	-
CCC1=C(C)N(CCCC(=O)O)C(=O)NC1c1cccc(Cl)c1Cl (stereo unspecified)	.	.	.	-	.
COc1ccc2oc(=O)c(-c3nnc(NCc4ccco4)s3)cc2c1	80.8	-	-	-	80.2
Cc1nn(-c2ccccc2)c2sc(C(=O)O)cc12	-	-	-	-	-
Cc1sc(NC(=O)c2ccco2)nc1-c1ccccc1	.	.	.	-	.
COc1ccc(C(=O)CN2C(=O)c3ccccc3C2=O)c(OC)c1C	-	-	-	-	-
Cc1cc(NC(=O)CCC(=O)N(CC(=O)NCC2CCCO2)c2ccc3c(c2)OCCO3)no1 (stereo unspecified)	.	.	.	-	.
Cc1ccc(-n2nnc3ccccc3c2=O)cc1C	53.8	-	-	-	-
COC(=O)c1c(-c2ccccc2)csc1NC(=O)c1ccco1	-	-	-	-	95.9
CC1(C)OCC(CSC2=C(SCC3COC(C)(C)O3)C(=O)c3ncccc3C2=O)O1 (stereo unspecified)	.	.	.	-	.
Cc1cc(N2CCCCC2)n2ncc(-c3ccc(Cl)cc3)c2n1	62.3	-	-	-	86.8
COC(=O)c1[nH]c2cc(OC)ccc2c1NC(=O)c1ccc2c(c1)OCO2	-	-5.57	-	-	-
SMILES	SF-1 act	WNV protease inh	MMP13 inh	MT1-MMP txn act	RORa activator
CCCCCn1c(CCC(=O)Oc2ccccc2OC)nc2c1c(=O)[nH]c(=O)n2CCCC	.	.	.	-	.
CCOC(=O)c1snc(C(=O)NC2CCCCC2)c1N	105.9	-	-	-	56.8
O=C(Nc1cccnc1)c1ccc(S(=O)(=O)N2CCCCCC2)cc1	.	.	.	-	.
O=C(Cn1cnc2c(oc3ccccc32)c1=O)c1ccccc1	61.3	-	-	-	93.4
COc1cc2c(cc1NC(=O)c1ccc3c(c1)OCO3)oc1ccccc12	53.6	-	-	2.1	-
Nc1nc(Nc2ccc(Cl)cc2Cl)nc(C(F)(F)F)n1	85	-	-	-	56
COc1ccc2nc(/N=C(\N)NC(=O)C(C)(C)C)nc(C)c2c1	-	-	-	-	-
COc1ccccc1-c1cc(C(=O)Nc2cccnc2)no1	-	-	-	-	-
CN(C)C=Nc1ccc2nn(-c3ccccc3)nc2c1	73.7	-	-	-	-
Cn1c(C(=O)NCc2ccccc2)cc2oc3ccccc3c21	.	.	.	-	.
O=C(Nc1ncc(Cc2ccccc2)s1)c1cccs1	-	-	-	-	-
O=S1(=O)N=C(Nc2nc3c(s2)CCCC3)c2ccccc21	51.3	-	-	-	95.8
Cn1c(C(=O)NCC2CCCO2)cc2oc3ccccc3c21 (stereo unspecified)	49.7	-	-	-	59.0
COc1ccc(-c2cc(C(=O)N3CCCCC3)no2)cc1OC	76.8	-	-	-	-
Cc1nn(-c2ccccc2)c2sc(C(=O)OC3CCOC3=O)cc12 (stereo unspecified)	-	-3.5	-	-	-
COc1ccc(NC(=O)c2oc3ccccc3c2C)c(OC)c1	58	-	-	-	62
COc1cccc2cc(NC(=O)C3CCCCC3)c(=O)oc12	65.9	-	-	.	56.1
O=C(CCSc1nnnn1-c1ccccc1)N1CCOCC1	-	-	-	-	-
COc1cccc(Cn2c(-c3nonc3N)nc3ccccc32)c1	62.3	-	-	-	-

Screening results (PubChem)
